Data published in ChEMBL document CHEMBL3259704, “Second generation steroidal 4-aminoquinolines are potent, dual-target inhibitors of the botulinum neurotoxin serotype A metalloprotease and P. falciparum malaria” (J Med Chem, 2014).

Assays:
[1] = system: HepG2; assay: Cytotoxicity against human HepG2 cells assessed as cell viability after 48 hrs by MTT assay; assay type: cell-based; settings: HepG2, 48 h
[2] = target: Botulinum neurotoxin type A (Clostridium botulinum) (UniProt P0DPI0); assay: Inhibition of Clostridium botulinum recombinant BoNT/A light chain using N-terminal acetylated, C-terminal aminated SNAP-25 (187-203) as substrate at 20 uM by reverse-phase HPLC analysis
Chain of Botulinum neurotoxin type A (Clostridium botulinum) (P0DPI0 2-448 limits assumed): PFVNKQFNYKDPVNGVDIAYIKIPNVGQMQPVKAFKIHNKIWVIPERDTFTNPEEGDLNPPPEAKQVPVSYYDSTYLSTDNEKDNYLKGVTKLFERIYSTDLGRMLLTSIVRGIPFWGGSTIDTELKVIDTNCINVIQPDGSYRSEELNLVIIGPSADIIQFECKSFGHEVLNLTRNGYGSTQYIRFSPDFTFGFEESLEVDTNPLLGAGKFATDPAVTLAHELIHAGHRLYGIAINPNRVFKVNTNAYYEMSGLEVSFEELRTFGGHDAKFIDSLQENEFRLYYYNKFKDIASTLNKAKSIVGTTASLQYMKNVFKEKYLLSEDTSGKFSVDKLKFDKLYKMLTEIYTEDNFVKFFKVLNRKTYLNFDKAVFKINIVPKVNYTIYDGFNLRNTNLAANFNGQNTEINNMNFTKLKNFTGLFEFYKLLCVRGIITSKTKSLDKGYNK
In short: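 Recombinant BoNT/A LC with SNAP-25 187–203 peptide substrate in 40 mM HEPES–0.05% Tween, pH 7.3, with 0.5 mg/mL BSA and 50 μM excess Zn, at 37 °C. Quenched with TFA; reverse-phase HPLC product/substrate peak areas give percent inhibition, run in duplicate.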

[3] = system: Liver microsome; assay: Half life in human liver microsomes; assay type: ADME; settings: microsomes
[4] = system: PBMC; assay: Cytotoxicity against human PBMC assessed as inhibition of cell survival after 72 hrs; assay type: cell-based
In short: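 PBMC from heparinized healthy-donor blood (Histopaque) in RPMI-1640 with 10% FCS and PHA stimulation, 200 000 cells/well, with compounds in DMSO, 72 h at 37 °C, 6% CO2.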

[5] = Selectivity index, ratio of IC50 for human HepG2 cells to IC50 for CQ-resistant, MFQ-susceptible Plasmodium falciparum W2 clone Indochina 1 isolate; assay type: toxicity, cell-based; settings: read-out: Ratio IC50
[6] = system: Plasmodium falciparum; assay: Antimalarial activity against CQ, MFQ-susceptible Plasmodium falciparum D6 clone Sierra 1/UNC isolate assessed as inhibition of parasite proliferation by MSF assay; assay type: functional, organism-based
In short: (§1)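 SYBR Green I fluorescence (MSF) microtiter drug-sensitivity assay: malarial DNA content is the measure of in vitro parasite proliferation. Resistance index is the IC90 ratio of the resistant strain to D6.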

[7] = Selectivity index, ratio of IC50 for human HepG2 cells to IC50 for CQ, MFQ-resistant Plasmodium falciparum TM91C235 clone Southeast asian isolate; assay type: toxicity, cell-based; settings: read-out: Ratio IC50
[8] = system: Plasmodium falciparum; assay: Antimalarial activity against CQ, MFQ-resistant Plasmodium falciparum TM91C235 clone Southeast asian isolate assessed as inhibition of parasite proliferation by MSF assay; assay type: functional, organism-based; in short: as §1
[9] = target: Botulinum neurotoxin type A (Clostridium botulinum, UniProt P0DPI0); assay: Inhibition of Clostridium botulinum recombinant BoNT/A light chain using N-terminal acetylated, C-terminal aminated SNAP-25 (187-203) as substrate by reverse-phase HPLC analysis
Chain of Botulinum neurotoxin type A (P0DPI0 2-448 limits assumed): as above
In short: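 Same HPLC LC cleavage assay (pH 7.3 HEPES/Tween, BSA, excess Zn, 37 °C). […] Ki comes from velocity versus substrate at several inhibitor levels, globally fit to a competitive model.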

[10] = Selectivity index, ratio of IC50 for human HepG2 cells to IC50 for CQ, MFQ-susceptible Plasmodium falciparum D6 clone Sierra 1/UNC isolate; assay type: toxicity, cell-based; settings: read-out: Ratio IC50
[11] = system: Plasmodium falciparum; assay: Resistance index, ratio of IC90 for CQ-resistant, MFQ-susceptible Plasmodium falciparum W2 clone Indochina 1 isolate to IC90 for CQ, MFQ-susceptible Plasmodium falciparum D6 clone Sierra 1/UNC isolate; assay type: functional; in short: as §1
[12] = system: Liver; assay: Half life in mouse liver microsomes; assay type: ADME; settings: microsomes
[13] = system: Plasmodium falciparum; assay: Antimalarial activity against CQ-resistant, MFQ-susceptible Plasmodium falciparum W2 clone Indochina 1 isolate assessed as inhibition of parasite proliferation by MSF assay; assay type: functional, organism-based; in short: as §1
[14] = system: Plasmodium falciparum; assay: Resistance index, ratio of IC90 for CQ, MFQ-resistant Plasmodium falciparum TM91C235 clone Southeast asian isolate to IC90 for CQ, MFQ-susceptible Plasmodium falciparum D6 clone Sierra 1/UNC isolate; assay type: functional; in short: as §1
[15] = target: Botulinum neurotoxin type A (Clostridium botulinum) (UniProt P0DPI0); assay: Inhibition of Clostridium botulinum BoNT/A-mediated SNAP-25 cleavage in chicken embryo neurons assessed as intact SNAP-25 level at […] preincubated for 45 mins followed by co-incubation with BoNT/A for 3.5 hrs by western blot analysis in presence of 25 uL of 100 nM antibiotic bafilomycin; set-up: scale not given: the % may be the effect or the level left
[16] = target: Botulinum neurotoxin type A (Clostridium botulinum) (UniProt P0DPI0); assay: Inhibition of Clostridium botulinum BoNT/A-mediated SNAP-25 cleavage in chicken embryo neurons assessed as intact SNAP-25 level at […] preincubated for 45 mins followed by co-incubation with BoNT/A for 3.5 hrs by western blot analysis in presence of 5 uL of 100 nM antibiotic bafilomycin; set-up: scale not given: the % may be the effect or the level left
[17] = target: Botulinum neurotoxin type A (Clostridium botulinum) (UniProt P0DPI0); assay: Inhibition of Clostridium botulinum BoNT/A-mediated SNAP-25 cleavage in chicken embryo neurons assessed as intact SNAP-25 level at […] preincubated for 45 mins followed by co-incubation with BoNT/A for 3.5 hrs by western blot analysis; set-up: scale not given: the % may be the effect or the level left

SMILES | IC50 [1] | inhibition [2] | t1/2 [3] | IC50 [4] | selectivity ratio [5] | IC50 [6] | IC90 [6] | selectivity ratio [7] | IC50 [8] | IC90 [8] | IC50 [9] | selectivity ratio [10] | Ratio [11] | t1/2 [12] | IC90 [13] | Ratio [14] | IC50 [13] | Activity [15] | Activity [16] | Activity [17] | further results
CC(=O)O[C@H]1C[C@H]2[C@@H]([C@H](OC(C)=O)C[C@@H]3C[C@H](O)CC[C@@]32C)[C@@H]2CC[C@H]([C@H](C)CCCNCCNc3ccnc4cc(Cl)ccc34)[C@@]12C | 2730 nM | 69.4% | 7 min | 2810 nM | 415 | 2.91 nM | 5.13 nM | 407 | 6.71 nM | 13.3 nM | 4680 nM | 938 | 2.08 | 30 min | 10.7 nM | 2.58 | – | – | – | – | –
CC(=O)O[C@H]1C[C@H]2[C@@H]([C@H](OC(C)=O)C[C@@H]3CC(=O)CC[C@@]32C)[C@@H]2CC[C@H]([C@H](C)CCCNCCCNc3ccnc4cc(Cl)ccc34)[C@@]12C | 1110 nM | 72.9% | 14 min | 2610 nM | 161 | 6.12 nM | 10 nM | 121 | 9.19 nM | 18.1 nM | 2320 nM | 182 | 1.21 | 6 min | 12.1 nM | 1.81 | 6.89 nM | – | – | – | –
CC(=O)O[C@H]1C[C@H]2[C@@H]([C@H](OC(C)=O)C[C@@H]3CC(=O)CC[C@@]32C)[C@@H]2CC[C@H]([C@H](C)CCCNCCNc3ccnc4cc(Cl)ccc34)[C@@]12C | 1930 nM | 67.1% | 6 min | 52200 nM | 299 | 3.38 nM | 4.56 nM | 109 | 17.6 nM | 36.8 nM | 5700 nM | 571 | 3.09 | 13 min | 14.1 nM | 8.06 | 6.47 nM | – | – | – | –
CC(=O)O[C@H]1C[C@H]2[C@@H]([C@H](OC(C)=O)C[C@@H]3C[C@H](N)CC[C@@]32C)[C@@H]2CC[C@H]([C@H](C)CCCNCCNc3ccnc4cc(Cl)ccc34)[C@@]12C | 5610 nM | 89.3% | – | 7880 nM | 35 | – | 176 nM | 38 | 147 nM | 220 nM | 810 nM | 39 | 1.33 | – | 235 nM | 1.25 | 161 nM | 81% | 88% | 77% | Ki [9]: 3220 nM
CC(=O)O[C@H]1C[C@H]2[C@@H]([C@H](OC(C)=O)C[C@@H]3C[C@H](N)CC[C@@]32C)[C@@H]2CC[C@H]([C@H](C)CCCN(CCC[C@@H](C)[C@H]3CC[C@H]4[C@@H]5[C@H](OC(C)=O)C[C@@H]6C[C@H](N)CC[C@]6(C)[C@H]5C[C@H](OC(C)=O)[C@]34C)CCNc3ccnc4cc(Cl)ccc34)[C@@]12C | 1650 nM | 82.2% | – | – | 21 | – | 114 nM | 19 | 85.9 nM | 175 nM | 3050 nM | 19 | 0.92 | – | 105 nM | 1.54 | 78 nM | 93% | 96% | 89% | –
CC(=O)O[C@H]1C[C@H]2[C@@H]([C@H](OC(C)=O)C[C@@H]3C[C@H](NS(C)(=O)=O)CC[C@@]32C)[C@@H]2CC[C@H]([C@H](C)CCCN(C)CCNc3ccnc4cc(Cl)ccc34)[C@@]12C | 14500 nM | 33.8% | 14 min | – | 1190 | 5.35 nM | 10.2 nM | 2200 | 6.59 nM | 12.6 nM | 25000 nM | 2710 | 1.65 | 47 min | 16.8 nM | 1.24 | 12.1 nM | – | – | – | –
